Data set [1] relates to Human immunodeficiency virus 1. The experiment in a line: Inhibition of HIV replication by 50%. Type of data set: functional. The note with it: read-out: ED50 (the source's name).
A further data set deals with MT2. The experiment in a line: Inhibition of MT-2 cell growth by 5% or less over a 72 hr time period. Type of data set: functional, Homo sapiens. A digest of the protocol: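 Compounds dissolved in water, 95% ethanol or ethanol/DMSO, diluted in growth medium, filter-sterilized, 2-fold serial dilutions in triplicate. MT-2 cells (2 × 10^5) exposed 72 h at 37 °C; viability by neutral red dye uptake. CT5 = 5% growth inhibition (within 1 SD of untreated controls), taken from linear part of dose-response curve; reported as greater than top concentration when not reachable.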

Data set [2] has as its system Human immunodeficiency virus 1. The experiment in a line: Inhibition of 50% of the integrase-mediated catalysis of the V1/V2 substrate with 95% confidence interval. Format: functional.
For data set [3], the system named is Human immunodeficiency virus 1. Nature of the data set: Inhibition of 50% of the integrase-mediated catalysis of the Y-oligo substrate with 95% confidence interval. Format: functional.
The nature of data set [4]: Therapeutic index (ratio of CT5 to ED50). The conditions noted are these: for selectivity ratio: read-out: TI.
The test system of data set [5] is Human immunodeficiency virus 1. Nature of the data set: Inhibition of 50% of the integrase-mediated catalysis of the V1/V2 substrate. Format: functional.
The test system of data set [6] is Human immunodeficiency virus 1. The experiment in a line: Inhibition of 50% of the integrase-mediated catalysis of the Y-oligo substrate. Type of data set: functional.

Broadly, the IC50 is the midpoint of a concentration-inhibition curve. Read a high IC50 as lower potency.

Some results are limits rather than exact numbers.

On to `O=C(/C=C\c1ccc(O)c(O)c1)NC(COC(=O)/C=C/c1ccc(O)c(O)c1)C(=O)O` (stereo not drawn), for which, in data set [1], the EC50 worked out at 2.5 µM. The CT5 in the data set on MT2 was 39 µM. The half-inhibitory concentration (IC50) in data set [2] (Human immunodeficiency virus 1) was determined as 330 nM; in data set [3] (Human immunodeficiency virus 1) it was 120 nM. Besides, the selectivity ratio in data set [4] came out at 16.
With `CC(CCC(=O)O)C1CC[C@H]2[C@@H]3[C@H](OC(=O)/C=C/c4ccc(O)c(O)c4)CC4C[C@H](OC(=O)/C=C/c5ccc(O)c(O)c5)CC[C@]4(C)[C@H]3C[C@H](OC(=O)/C=C/c3ccc(O)c(O)c3)[C@]12C` (stereo partly drawn), in data set [1] (Human immunodeficiency virus 1), the EC50 is > 140 µM. The compound also returned a CT5 with MT2 of 11.4 µM. Moreover, the IC50 in data set [2] (Human immunodeficiency virus 1) amounted to 970 nM; in data set [3] (Human immunodeficiency virus 1) it was 750 nM. Further, the selectivity ratio in data set [4] was < 1.
Consider `O=C(O)C(Cc1ccc(O)c(O)c1)C(Cc1ccc(O)c(O)c1)C(=O)O` (stereo in doubt; 24b), for which, in data set [1], the EC50 stood at 1.9 µM. The compound further showed a CT5 in the data set with MT2 of 71 µM. For the same compound, the IC50 in data set [2] (Human immunodeficiency virus 1) is 440 nM; in data set [3] (Human immunodeficiency virus 1), 2780 nM. Also, in data set [4], the TI came to 37.
Regarding `CC(CCC(=O)O)C1CC[C@H]2[C@@H]3CCC4C[C@H](OC(=O)/C=C/c5ccc(O)c(O)c5)CC[C@]4(C)[C@H]3C[C@H](OC(=O)/C=C/c3ccc(O)c(O)c3)[C@]12C` (stereo partly drawn), in data set [1] (Human immunodeficiency virus 1), the EC50 was > 17 µM. For the same compound, in the data set on MT2, the CT5 was 6.4 µM. Besides, in data set [3] (Human immunodeficiency virus 1), half-maximal inhibition (IC50) was put at 1970 nM. Further, the selectivity ratio in data set [4] was < 1.
Consider `O=C(/C=C\c1ccc(O)c(O)c1)NC(CNC(=O)/C=C/c1ccc(O)c(O)c1)C(=O)O` (stereo not drawn), for which the EC50 in data set [1] (Human immunodeficiency virus 1) was found to be 35 µM. Further, the CT5 with MT2 was 35 µM. Further, the IC50 came out at 830 nM in data set [2] (Human immunodeficiency virus 1) and 570 nM in data set [3] (Human immunodeficiency virus 1). Also, in data set [4], the selectivity ratio is 1.
Take `O=C(/C=C/c1ccc(O)c(O)c1)Nc1cc(NC(=O)/C=C/c2ccc(O)c(O)c2)cc(C(=O)O)c1`: in data set [1] (Human immunodeficiency virus 1), the EC50 came to 4.6 µM. This compound came in with a CT5 in the data set with MT2 of 47 µM. For the same compound, the IC50 in data set [3] (Human immunodeficiency virus 1) stood at 730 nM. The selectivity ratio in data set [4] amounted to 10.
Regarding `O=C(OC(C(=O)O)C(OC(=O)c1ccsc1)C(=O)O)c1ccsc1` (stereo not drawn), the EC50 in data set [1] (Human immunodeficiency virus 1) was > 95 µM. Also, the CT5 with MT2 was determined as 100 µM. The IC50 in data set [5] and in data set [6] was > 10 µM each time. In data set [4], the selectivity ratio is < 1.
Take `O=C(O)C(O)C(O)C(=O)O` (stereo not drawn): in data set [1] (Human immunodeficiency virus 1), the EC50 is > 1000 µM. For the same compound, the CT5 with MT2 was >1000 µM. Also, the IC50 in data set [5] and in data set [6] was > 25 µM each time. Also, in data set [4], the selectivity ratio was < 1.
As for `O=C(OC(C(=O)O)C(OC(=O)c1cccs1)C(=O)O)c1cccs1` (stereo not drawn), in data set [1] (Human immunodeficiency virus 1), the EC50 was > 190 µM. Further, the CT5 with MT2 is >190 µM. Also, the IC50 in data set [5] and in data set [6] was > 10 µM each time. The selectivity ratio in data set [4] is < 1.
As for `O=C(O)C(=C\c1ccc(O)c(O)c1)/C(=C/c1ccc(O)c(O)c1)C(=O)O`, the EC50 in data set [1] (Human immunodeficiency virus 1) came to 4.4 µM. The compound further gave a CT5 in the data set on MT2 of 55 µM. The IC50 in data set [2] (Human immunodeficiency virus 1) amounted to 830 nM; in data set [3] (Human immunodeficiency virus 1), 2190 nM. Besides, the selectivity ratio in data set [4] amounted to 12.
The like results for `CC(=O)Oc1ccc(/C=C/C(=O)OC(C(=O)O)C(OC(=O)/C=C/c2ccc(OC(C)=O)c(OC(C)=O)c2)C(=O)O)cc1OC(C)=O` (stereo not drawn) were, in that order, 4 µM, 18.6 µM, > 10000 nM, 15600 nM and 4.5.
As to `O=C(/C=C/c1ccc(O)c(O)c1)NCC(OC(=O)/C=C\c1ccc(O)c(O)c1)C(=O)O` (stereo not drawn), the EC50 in data set [1] (Human immunodeficiency virus 1) worked out at 2 µM. In the data set on MT2, this compound yielded a CT5 of 175 µM. Further, the values for the IC50 in data set [2] (Human immunodeficiency virus 1) and in data set [3] (Human immunodeficiency virus 1) were 370 nM and 190 nM, respectively. Further, the selectivity ratio in data set [4] stood at 88.
In the case of `NC(=O)C(Cc1ccc(O)c(O)c1)C(Cc1ccc(O)c(O)c1)C(=O)O` (stereo not drawn), the EC50 in data set [1] (Human immunodeficiency virus 1) came out at 49 µM. In the data set with MT2, this compound gave a CT5 of 123 µM. The IC50 is > 10000 nM in data set [2] (Human immunodeficiency virus 1) and 2840 nM in data set [3] (Human immunodeficiency virus 1). Moreover, in data set [4], the selectivity ratio was 2.5.
For `CCCCCCCCCCNC(=O)C(Cc1ccc(O)c(O)c1)C(Cc1ccc(O)c(O)c1)C(=O)O` (stereo not drawn), in data set [1] (Human immunodeficiency virus 1), the EC50 is > 37 µM. In addition, in the data set on MT2, the CT5 stood at 34 µM. The IC50 in data set [2] (Human immunodeficiency virus 1) and in data set [3] (Human immunodeficiency virus 1) was > 10000 nM each time. Also, the selectivity ratio in data set [4] was < 1.
In the case of `O=C(O)C(Cc1ccc(O)c(O)c1)C(Cc1ccc(O)c(O)c1)C(=O)O` (stereo in doubt; 23b), the EC50 in data set [1] was 12.6 µM. The compound further registered a CT5 in the data set with MT2 of 76 µM. Also, the IC50 in data set [2] was 230 nM; in data set [3] it was 4320 nM. Moreover, the TI in data set [4] was determined as 6.
In the case of `CCN(CC)C(=O)C(Cc1ccc(O)c(O)c1)C(Cc1ccc(O)c(O)c1)C(=O)O` (stereo not drawn), the EC50 in data set [1] (Human immunodeficiency virus 1) was 186 µM. In addition, the CT5 with MT2 came to 93 µM. Besides, the IC50 in data set [2] (Human immunodeficiency virus 1) was > 10000 nM; in data set [3] (Human immunodeficiency virus 1) it was 5270 nM. Besides, in data set [4], the selectivity ratio was 0.5.

(Values after ChEMBL document CHEMBL1135546, “Dicaffeoyltartaric acid analogues inhibit human immunodeficiency virus type 1 (HIV-1) integrase and HIV-1 replication at nontoxic concentrations” (J Med Chem, 2002).)
